# Screening data as filed in PubChem.
# NCF1 inh – p47phox/p22phox peptide binding inhibitors, primary screen, biochemical, uHTS, NADPH oxidase regulatory subunit. fluorescence polarization, 2 h. inhibition, % at 24.7 µM. 0.53% of 220,000 active;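 active means inhibition above about 30%, limit read from the data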;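 further: 0% = p47phox with labelled peptide and 100% = labelled peptide alone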
# Target sequence (P14598 whole entry, looked up): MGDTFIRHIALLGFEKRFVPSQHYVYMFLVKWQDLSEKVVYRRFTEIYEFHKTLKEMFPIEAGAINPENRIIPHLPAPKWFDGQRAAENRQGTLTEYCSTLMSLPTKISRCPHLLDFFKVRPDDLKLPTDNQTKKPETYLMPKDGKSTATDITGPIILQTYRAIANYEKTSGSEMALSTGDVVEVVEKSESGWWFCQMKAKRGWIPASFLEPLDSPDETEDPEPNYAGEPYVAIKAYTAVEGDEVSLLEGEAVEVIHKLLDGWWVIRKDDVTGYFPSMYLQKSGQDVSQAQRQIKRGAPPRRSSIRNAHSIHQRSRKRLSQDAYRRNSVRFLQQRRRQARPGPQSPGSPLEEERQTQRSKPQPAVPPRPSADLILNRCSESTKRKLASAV
# KCC2 mod – KCC2 cotransporter modulators, thallium flux, primary screen, cell-based, HEK293 KCC2, FluoZin-2 fluorescence, MLSMR; Solute carrier family 12 member 5 (Homo sapiens), Q9H2X9; 2.2% of 190,000 active; B-score of Tl+ flux slope (higher = more flux/activation; lower = inhibition) at 10 µM; KCC2 cells, thallium flux FluoZin-2 fluorescence; AID 1456, 2008;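 active means thallium flux slope and its plate-corrected score both differing from the plate sample mean at a set confidence after two filtering rounds, in either direction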;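 further: slope of fluorescence scaled to starting intensity during 10 to 20 s after thallium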
# RBBP9 inhibitor – human RBBP9 inhibitors, primary screen, biochemical, fluorescence polarization, FP-Rh probe, HTS | Serine hydrolase RBBP9 (Homo sapiens), O75884 | recombinant RBBP9 | inhibition, % at 7.94 µM | 0.2% of 220,000 active;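 active means inhibition above the campaign mean of all tested compounds plus 3 SD, cut at about 14% in these data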;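 further: plate controls were DMSO wells with RBBP9 for no effect and wells lacking RBBP9 protein for full effect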
#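 Material: RBBP9 protein. Amount: RBBP9 at 2.5 µM in dispensed solution, before mixing. Schedule: 30 min then 45 min, 25 °C. Medium: Tris buffer pH 8.0, NaCl, Pluronic. Measured by: fluorescence polarization. Measure: percent inhibition from mP, scaled between DMSO and no-protein wells. Replication: one well per compound.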
# WT yeast gro inh – growth inhibition of WT strain, primary screen, mitochondrial fusion inhibitor project, WT and mutant strains, chemical genetic; mitochondrial fusion phenotypic screen; inhibition, % at 10 µM; 2.1% of 190,000 active; in the data active means inhibition above about 58%; tested in S. cerevisiae
# ROMK mod – ROMK potassium channel modulators, primary screen, cell-based, thallium flux, MLSMR library. AID 1918, 2009. B-score at 10 µM. Tet-inducible ROMK, thallium flux fluorescence; actives lie on both sides. 2% of 130,000 active;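 active means signal ratio slope over the read window, or its plate-corrected B-score, at least 3 SD from the plate mean, either direction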;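 further: B-score of the F/F0 ratio slope over 7 to 12 s after thallium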
# 14-3-3 Bad PPI – inhibitors of 14-3-3 zeta/Bad binding, primary screen, biochemical, TR-FRET, bovine 14-3-3 zeta | AID 781, 2007 | TR-FRET 14-3-3zeta/Dy647-pBad peptide displacement, 1 h | 14-3-3 protein zeta/delta (Bos taurus), P63103 | 0.71% of 220,000 active | inhibition, % at 21.7 µM;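 active means inhibition above about 70%, limit read from the data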;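 further: 0% = full 14-3-3 plus peptide FRET controls and 100% = background without 14-3-3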
# Target sequence (P63103 whole entry, looked up): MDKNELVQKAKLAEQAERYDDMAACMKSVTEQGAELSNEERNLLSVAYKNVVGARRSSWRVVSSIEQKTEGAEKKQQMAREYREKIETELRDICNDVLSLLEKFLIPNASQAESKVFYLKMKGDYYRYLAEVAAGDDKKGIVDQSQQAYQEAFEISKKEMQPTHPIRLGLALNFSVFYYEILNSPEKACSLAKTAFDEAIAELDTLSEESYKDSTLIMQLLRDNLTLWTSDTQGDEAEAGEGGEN
# KCC2 secondary – KCC2 modulators in sodium-free buffer, confirmation, cell-based, HEK293 KCC2, thallium flux, secondary assay; shares compounds with KCC2 mod; FluoZin2 fluorescence; stronger effect = higher value; normalised thallium flux (F/F0 slope) at 10 µM; 15% of 3,700 active; AID 1713, 2009;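 active means thallium flux slope above the same plate's solvent-only control mean plus 3 SD; inconclusive means the two replicate wells disagree; inactive means no significant difference from solvent-only control wells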
# KCC2 bumet counter – thallium flux persisting under bumetanide in KCC2 cells, confirmation, counter-screen for KCC2 modulator project, cell-based, HEK293 KCC2, FluoZin2, secondary assay 3; shares compounds with KCC2 mod; HEK293-KCC2 + bumetanide/ouabain; stronger effect = higher value; normalized thallium flux at 10 µM; 49% of 3,700 active;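 active means thallium entry rate above the same plate's blocked-transporter control wells by more than 3 SD; inconclusive means the two repeat wells disagree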;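 further: raw slope of fluorescence over initial fluorescence between 10 and 20 s after thallium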
# KCC2 sec2 – KCC2 modulators without ouabain present, confirmation, cell-based, HEK293 KCC2, thallium flux, FluoZin2, secondary assay 2; shares compounds with KCC2 mod; thallium flux FluoZin2 fluorescence; actives lie on both sides; F/F0 rise rate, 10–20 s post-thallium; normalized thallium flux at 10 µM; 23% of 3,700 active;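 active means thallium flux slope more than 3 SD above or below the plate's solvent-only control mean, mostly below; inconclusive means the two repeat wells disagreed; inactive means no significant shift from solvent-only controls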;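 further: raw slope with 0.1% DMSO as baseline and bumetanide as block control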
# HEK counter1 – thallium flux modulation in parental HEK cells, confirmation, counter-screen for KCC2 modulator project, cell-based, counterscreen 1; thallium flux rate (normalised fluorescence) at 10 µM; shares compounds with KCC2 mod; HEK293 parental cells, thallium flux FluoZin2, ouabain; baseline-ratio fluorescence slope, 10–20 s after thallium; AID 1716, 2009; 46% of 3,700 active;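 active means thallium flux rate significantly above the same plate's solvent-only control wells, beyond their mean plus 3 SD; inconclusive means the two replicate wells gave conflicting results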
# KCC2 ouabain – KCC2 inhibitors and activators, ouabain retest, confirmation, HEK-KCC2 cells; shares compounds with KCC2 mod; HEK293-KCC2, thallium flux FluoZin2 fluorescence; bidirectional: low = inhibitor, high = activator; raw Tl+ flux slope (below DMSO = inhibition, above = activation) at 10 µM; 48% of 3,700 active;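 active means thallium flux slope beyond 3 SD from same-plate DMSO control mean in most replicates, usually higher, sometimes lower; inconclusive means repeat tests gave conflicting results; inactive means no significant difference from controls in most replicates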;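 further: slope of initial-normalized fluorescence between seconds 10 and 20 after thallium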
# HEK counter2 – native HEK Tl+ uptake effects, second counter-screen – HEK cells, counterscreen 2, counter-screen for KCC2 modulator project, confirmation; shares compounds with KCC2 mod; HEK293 parental, thallium flux FluoZin-2 fluorescence slope; thallium flux slope at 10 µM; 33% of 3,700 active; AID 1718, 2009;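 active means thallium flux slope above the same plate's solvent-control mean plus 3 SD in both duplicate wells; inconclusive means duplicate wells that disagreed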;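 further: run without ouabain in cells lacking the KCC2 cotransporter; slope of fluorescence scaled to its starting value between 10 and 20 s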
# Numbers without * were called inactive; u = inconclusive; x = no result given. A selection: hits, their analogues and other compounds. The true share with any hit is near 5.8%.
SMILES,NCF1 inh,KCC2 mod,RBBP9 inhibitor,WT yeast gro inh,ROMK mod,14-3-3 Bad PPI,KCC2 secondary,KCC2 bumet counter,KCC2 sec2,HEK counter1,KCC2 ouabain,HEK counter2
Cc1ccc2nc(Cl)c(/C=N/n3c(C)nnc3C)cc2c1,-1,-1.5,1,5,0.14,-4,x,x,x,x,x,x
Cc1onc(C(=O)N2CCN(Cc3ccccc3)CC2)c1[N+](=O)[O-],-10,-4.1*,2,-11,-0.84,-2,0.0088,0.0065,u,0.0075,0.019*,0.01
CC(C)CNC(=O)c1ccccc1NC(=O)c1ccccc1N(C)S(C)(=O)=O,-5,-3.8*,-6,10,0.38,-9,0.0065,0.0047,u,u,0.019,0.01
COC(=O)CN1C(=O)C2(C(C#N)=C(N)Oc3c2c(C)nn3-c2ccccc2)c2ccccc21 (stereo unspecified),-6,3.9*,-9,2,0.19,-6,0.0072,0.0057*,0.029,0.0083,0.018,0.012
O=C(/C=C/c1cn(CC(O)CN2CCCCC2)c2ccccc12)c1cccs1 (stereo unspecified),-39,4.6*,-10,-7,x,12,0.0083,0.0059,0.024*,0.0068,0.016*,0.0084
Cc1nnc(SCc2ccc(CSc3nnc(C)c(=O)[nH]3)cc2)[nH]c1=O,-12,0.26,-6,5,-0.58,-13,x,x,x,x,x,x
Cc1ccc(N2CCN(C(=O)NC3CCCCC3)CC2C)cc1 (stereo unspecified),-12,0.28,-6,x,x,-6,x,x,x,x,x,x
COc1ccccc1NC(=S)N(Cc1cccnc1)Cc1ccccc1Cl,-10,-0.18,-1,26,0.055,2,x,x,x,x,x,x
CC(/C=C1\SC(=S)N(NS(=O)(=O)c2ccc(C)cc2)C1=O)=C\c1ccccc1,-93,99*,-10,x,x,28,0.0065,0.1*,0.072*,0.083*,0.08*,0.071*
COC(=O)Cn1cc([N+](=O)[O-])nc1C,-9,1.4,-5,-12,1.4,-12,x,x,x,x,x,x
O=C(NNc1c(Cl)cccc1Cl)c1ccno1,4,1.6,-8,x,-0.3,-7,x,x,x,x,x,x
Cn1c(OCc2cccnc2)nc2c1c(=O)n(Cc1ccc(F)cc1)c(=O)n2C,-2,-1.7,-7,x,-2.1,-1,x,x,x,x,x,x
COc1ccc(CCN2C(=O)CSC2=Nc2ccc(C(C)C)cc2)cc1OC,-6,1.7,-2,x,0.43,-1,x,x,x,x,x,x
NNC(=O)c1cc(-c2cccs2)nc2ccccc12,-16,0.39,-21,x,x,-7,x,x,x,x,x,x
COc1ccccc1NC(=O)c1ccccc1-c1nc(-c2ccccc2OC)no1,-3,4*,3,-7,-1.8,-9,0.0081,0.0052,0.032,0.0035,0.019,0.011
CCOC(=O)Cc1csc(NC(=O)Cn2c(=O)oc3ccccc32)n1,2,0.23,-8,x,-0.22,0,x,x,x,x,x,x
C/C(=N\NC(=O)c1cc(-c2cccs2)nc2ccccc12)c1ccccn1,8,17*,-5,38,0.77,-8,0.015*,0.044*,0.036,0.06*,0.045*,u
O=C(CC(=O)NC1CCCCC1)N/N=C/c1ccccc1F,-4,-1.4,5,-8,1.2,-7,x,x,x,x,x,x
COc1cccc2cc(-c3nc(-c4cccs4)cs3)c(=O)oc12,-35,x,0,-20,-1.9,4,x,x,x,x,x,x
COCCCNC(=O)c1ccc2c(c1)OCO2,0,-0.29,-11,5,-0.23,0,x,x,x,x,x,x
O=C(NCc1ccccc1)c1nc2c(nnn2Cc2cccc(Cl)c2)c(=O)[nH]1,-20,-5.1*,-10,-20,x,-7,0.006,0.0055,0.024*,0.0063*,0.013*,u
CCOc1cc(Br)ccc1S(=O)(=O)NCc1ccccc1,-10,x,-6,-1,0.36,-6,0.007,0.0051,0.024*,0.0074,0.016*,0.01
CCn1c(SCC#N)nc2c(c1=O)C1(CCCC1)Cc1ccccc1-2,0,17*,-11,36,-0.0032,x,0.015*,0.058*,0.037,u,0.04*,u
Cc1ccc(OCC(=O)N/N=C/C=C/c2ccco2)cc1,-12,-0.12,-7,10,1.3,-6,x,x,x,x,x,x
CCOc1ncccc1C(=O)N1CCN(Cc2ccc3c(c2)OCO3)CC1,-5,4.8*,1,-15,x,-2,0.016,0.0042,0.028,0.0077,0.018,0.0093
